Sampled rows, rich in hits. Any-hit rate of the full collection: about 1.6%.
CSN inh: CSN deneddylation inhibition | actives 0.38% (n = 360,000) | inhibition, % at 12.5 µM | AID 651999 | Q92905 | Purified CSN, SCF-Nedd8-OG deneddylation, fluorescence polarization;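 active means pattern-corrected inhibition above about 35%, with an unprinted fluorescence ratio check between 0.5 and 1.5, limit read from the data, passing the limit was not always enough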;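 further: 0% = enzyme with substrate and 100% = substrate without enzyme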
Target sequence (Q92905 whole entry, looked up, one chain of several): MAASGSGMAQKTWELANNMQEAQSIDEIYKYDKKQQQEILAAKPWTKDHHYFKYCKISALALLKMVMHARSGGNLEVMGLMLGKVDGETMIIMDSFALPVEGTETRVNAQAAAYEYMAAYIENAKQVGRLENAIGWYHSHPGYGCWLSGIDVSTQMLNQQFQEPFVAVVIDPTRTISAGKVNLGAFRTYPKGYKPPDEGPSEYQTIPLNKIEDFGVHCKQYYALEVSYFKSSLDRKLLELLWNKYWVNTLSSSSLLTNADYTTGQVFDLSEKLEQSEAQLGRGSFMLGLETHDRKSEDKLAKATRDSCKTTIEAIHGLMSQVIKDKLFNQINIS
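Test system: Human Csn5 produced in HEK293T cells | Compound: 12.5 µM single point | Times: 90 min, room temperature | Signal: Fluorescence polarization readout | Read-out basis: % inhibition of substrate cleavage by Csn5 | Controls: no-enzyme wells high, enzyme-with-substrate wells low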
SENP1 inh: blocks the human SENP1 SUMO protease catalytic domain | inhibition, % at 10 µM | actives 0.21% (n = 360,000) | Q9P0U3 | AID 624204 | recombinant SENP1 catalytic domain, CyPet-SUMO1-YPet FRET cleavage;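 active means inhibition at least 30% at 10 µM, raw YFP signal under a set limit, fluorescence ratio 0.5 to 1.5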;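 further: 0% = enzyme with DMSO and 100% = no enzyme wells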
Target sequence (Q9P0U3 419-644 limits assumed): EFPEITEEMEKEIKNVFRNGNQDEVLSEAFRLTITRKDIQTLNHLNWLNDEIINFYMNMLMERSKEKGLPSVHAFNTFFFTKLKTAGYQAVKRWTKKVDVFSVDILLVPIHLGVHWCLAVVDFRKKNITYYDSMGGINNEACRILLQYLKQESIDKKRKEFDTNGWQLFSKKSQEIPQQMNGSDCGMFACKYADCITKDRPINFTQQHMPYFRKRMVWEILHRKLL
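Material: hSENP1 catalytic domain, recombinant; medium: Tris pH 8 with BME, BSA, NP40 and catalase; compound: single concentration of 10 µM compound, 0.5% DMSO final; technique: FRET read of cyan and yellow fluorescence; timing: 50 min enzyme reaction, room temperature, light-protected; reagent: SFCypet-SUMO1-SFYpet substrate at 25 nM; control set: no-enzyme low, enzyme-DMSO high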
Rpn11 block: inhibitors of human proteasome Rpn11; inhibition, % at 20 µM; human 26S proteasome, Ub4-pepOG fluorescence polarization; 20S core pre-blocked with epoxomicin; actives 0.59% (n = 360,000); O00487;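 active means inhibition at 20 µM, scaled to each plate's controls, above about 33%, limit read from the data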
TPT1 inhibitor: inhibitors of Candida albicans tRNA 2'-phosphotransferase TPT1; recombinant caTPT1, FP RNA substrate dephosphorylation; inhibition, % at 5 µM; actives 0.81% (n = 300,000);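 active means inhibition above the mean of all tested compounds plus 3 SD, set per screening campaign, cut at about 24% in these data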;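 further: plate controls were DMSO alone for no effect and ferristatin control at 100 nM for full effect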
HNF4A DNA FP: change in binding of human HNF4 alpha to DNA; actives 0.3% (n = 360,000); HNF4a-FITC DNA binding, fluorescence polarization, 1 h; P41235; activity change, % at 10 µM; AID 1224865; in the data active means activity change above about 30%, passing the limit was not always enough
* = called active by the depositor; x = no result shown; + = active, no number.

SMILES	CSN inh	SENP1 inh	Rpn11 block	TPT1 inhibitor	HNF4A DNA FP
COc1ccc2cc(C(=O)Nc3ccc(F)cc3)sc(=O)c2c1OC	41*	-10	8	-5	-1
CC(=O)OCCc1[nH]c2ccccc2c1C	-6	0	-2	-3	1
Cc1cc(C)n2c(NC3CCCCC3)c(-c3ccc(F)cc3)nc2n1	10	-13	x	x	4
CCOc1ccc(C(=O)Nc2ccc(N3CCN(C(=O)c4ccco4)CC3)cc2)cc1Br	44*	-2	4	x	0
CC1(c2nnnn2-c2ccc3c(c2)OCCO3)CCC(=O)N1CCCN1CCOCC1 (centres undefined)	2	2	x	x	2
O=C(CCN1C(=O)/C(=C\c2cccs2)SC1=S)Nc1nccs1	8	60	x	-1	38*
O=C1NC2(Nc3ccccc31)C(=O)Nc1ccccc12 (centres undefined)	0	-82	3	7	5
COCCNC(=O)C1CCCN(C(=O)COc2ccc(C(C)(C)C)cc2)CC1 (centres undefined)	-3	1	6	x	-1
CC(C)(C)OC(=O)N1CCC[C@H]1C(=O)N1CCC[C@H]1C(=O)NCc1ccncc1	-4	2	x	x	-4
C=CCn1c(O)c(C=Nc2ccccc2)sc1=S	0	-58	8	7	-1
Cc1c(NC(=O)C2CCCN2S(=O)(=O)c2ccccc2)c(=O)n(-c2ccccc2)n1C (centres undefined)	57*	2	-6	-1	2
Cc1cc(-c2ccc(N=Nc3c(S(=O)(=O)O)cc4cc(S(=O)(=O)O)cc(N)c4c3O)c(C)c2)ccc1N=Nc1c(S(=O)(=O)O)cc2cc(S(=O)(=O)O)cc(N)c2c1O	x	x	x	80*	x
CC(=O)c1ccc2c(c1)C1C=CCC1C(c1ccncc1)N2 (centres undefined)	3	38*	8	-7	1
COc1ccc(S(=O)(=O)NNC(=O)c2sccc2-n2cccc2)cc1	-2	1	-2	-6	31*
CC(C)CNC(=O)c1cccc(NC(=O)C(C)Oc2ccccc2)c1 (centres undefined)	-12	0	-8	0	0
Cc1cc(C)c2nc3sc(=Cc4ccc(-c5ccccc5C(=O)O)o4)c(=O)n3c2c1	142*	-27	x	x	72
Cc1ccc(S(=O)(=O)NCCC(=O)Oc2ccc3ccc(=O)oc3c2)cc1	41*	-71	0	3	5
CCN1C(=O)/C(=C/N(C)c2ccccc2)OC1=S	-6	-5	-6	10	-1
O=C(O)CCc1ccc(-c2ccc(Br)cc2)n1-c1ccc(O)cc1	39*	7	-3	x	2
Fc1ccc(N2N=C(c3cccs3)CC2c2ccccc2)cc1 (centres undefined)	6	-24	63*	3	9
C=CC(=O)Nc1cccc(Nc2nc(N[C@H]3CC[C@H](N(C)C)CC3)nc3c2ncn3C(C)C)c1	112*	-7	68*	x	40
CNC(=O)COc1ccc(Nc2nnc(-c3ccc(C)c(S(N)(=O)=O)c3)c3ccccc23)cc1	0	4	-8	3	2
CC(C)(C)c1ccc(C(=O)NNc2cc(N3CCOCC3)nc(N3CCOCC3)n2)cc1	-1	-5	2	-1	1
CN1/C(=C\C=Nc2ccc3ccccc3c2)C(C)(C)c2ccccc21	15	-22	36	49*	30
O=C1C=CC2=C3c4cc(O)c(O)cc4CC3(O)COC2=C1O (centres undefined)	61	-20	x	x	-58
SMILES	CSN inh	SENP1 inh	Rpn11 block	TPT1 inhibitor	HNF4A DNA FP
CCC(=O)Oc1ccc(NC(=O)c2ccc(S(=O)(=O)N3CCCC3)cc2)cc1	-5	3	-2	x	1
CC(C(=O)NC1CCCC1)n1c(C2CC2)nc2ccccc21 (centres undefined)	1	2	x	x	4
Cc1cc(OCC(=O)OCC(=O)N2CCCc3ccccc32)ccc1Cl	2	-3	10	x	2
CCc1ccc2nc3sc(C(=O)N4CCc5ccccc54)c(N)c3cc2c1	x	x	x	1	x
O=C(O)c1ccc(/C=C2\SC(=S)N(NC(=O)c3ccccc3)C2=O)cc1	-6	4	-1	11	1
C=CCOc1ccc(Br)cc1/C=C1\NC(=S)N(C(C)=O)C1=O	5	-20	13	2	4
C#CCOCCOCCOCCNc1nc(N2CCN(C(=O)CCCCCCCCCCNC(=O)Cn3cc(C[C@@H](C)O)nn3)CC2)nc(N2CCN(C(=O)CCCCCCCCCCNC(=O)[C@H](CCCCN)n3cc(C[C@@H](C)CC)nn3)CC2)n1	87*	-6	38	2	140
O=C(Nc1ccncc1NC(=O)c1cccc([N+](=O)[O-])c1)c1cccc([N+](=O)[O-])c1	41*	1	5	0	-5
COc1ccc(-c2nc(C)ncc2N=Nc2ccccc2)cc1	-1	3	2	-1	0
CC(=O)Nc1cccc(Oc2nc(NCCN(C)C)nc3ccsc23)c1	4	-1	0	x	7
C=CCNc1nc(NCc2ccc(N(C)C)cc2)c2sc(-c3ccccc3)cc2n1	49*	-9	-6	x	0
Cc1nc2cc(NS(=O)(=O)c3ccccc3F)ccc2s1	-2	3	1	1	1
COc1ccc2[nH]cc(CCNS(=O)(=O)c3ccccc3)c2c1	60*	0	-3	5	0
CC(C)C[C@H]1CNC(=S)N1C[C@H]1CCCN1C[C@H](CC(C)C)N1C[C@H](Cc2ccccc2)N(CCc2ccccc2)C1=S	110*	0	10	x	-1
Cc1n[nH]c(=S)n1/N=C/c1ccccc1OCc1ccc(Cl)cc1	4	-3	-28	1	51*
Cc1ccc(C)c2nc3sc(C(=O)N4CCCc5ccccc54)c(N)c3cc12	5	26	-29	22	56*
CCCCn1c(O)c(N=Nc2ccccc2O)c2ccccc21	13	26	x	x	84*
